Screening data deposited in PubChem by several laboratories.
TbMetRS inhib – Trypanosoma brucei MetRS inhibition. purified T. brucei MetRS, ATP depletion, Kinase-Glo luminescence. inhibition, % at 11.9 µM. hit rate 0.4% among 360,000;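 active means inhibition above a per-plate cutoff of the control wells' mean inhibition plus 3 SD, cut at about 5.5% in these data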
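System: purified T. brucei MetRS enzyme / Detection: Kinase-Glo luciferase luminescence reporting remaining unconsumed ATP / Medium: HEPES buffer with MgCl2, KCl, DTT, spermine, BSA, pyrophosphatase / Replication: singlicate, one well per compound / Evaluation: percent inhibition relative to median high and low control wells / Schedule: 2 h aminoacylation at 25 °C after 15 min preincubation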
Rce1 inh – inhibitors of yeast Ras-converting enzyme. Q03530. yeast membranes, quenched prenylated peptide cleavage fluorescence. calls only. hit rate 0.27% among 290,000;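 active means fall in fluorescence gain of 50% or more versus controls, with final raw signal at or below 3038400; inconclusive means same 50% fall but final raw signal above 3038400; inactive means fall in fluorescence gain under 50%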
NadD inh – inhibitors of Staphylococcus aureus NadD | AID 602399 | hit rate 0.78% among 360,000 | inhibition, % at 20 µM | purified NadD enzyme, colorimetric absorbance read-out; in the data active means inhibition above about 26%
HCV core dimer – blocks dimerization of HCV core protein; AID 1899; inhibition, % at 5 µM; hit rate 0.33% among 300,000; TR-FRET GST/Flag-core106 dimerization, 1536-well;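 active means inhibition above the mean of all tested compounds plus 3 SD, set per screening campaign, cut at about 45% in these data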
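Assay system: tagged HCV core106 pair (GST and Flag); medium: KF-containing HEPES buffer, pH 7.45, DTT, CHAPS, BSA; also added: Eu donor and XL665 acceptor anti-tag antibodies; dosing: 5 µM single dose; timing: compound-protein-antibody incubation 4 h at 22.5 °C; signal: TR-FRET 671 and 617 nm emission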
Pemphigus Ab inh – blocks pemphigus antibody binding to human desmoglein-3. P32926. DSG3-coupled beads, scFv-anti-DSG3-GFP binding, flow cytometry; hits give low values. binding (percent of control), % at 10 µM. hit rate 0.48% among 310,000;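 active means binding more than 3 SD below its plate's average and above zero; inconclusive means below that plate limit but binding exactly zero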;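 further: hits lower antibody fragment binding to DSG3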
Target sequence (P32926 whole entry, looked up, the tested form may be a part): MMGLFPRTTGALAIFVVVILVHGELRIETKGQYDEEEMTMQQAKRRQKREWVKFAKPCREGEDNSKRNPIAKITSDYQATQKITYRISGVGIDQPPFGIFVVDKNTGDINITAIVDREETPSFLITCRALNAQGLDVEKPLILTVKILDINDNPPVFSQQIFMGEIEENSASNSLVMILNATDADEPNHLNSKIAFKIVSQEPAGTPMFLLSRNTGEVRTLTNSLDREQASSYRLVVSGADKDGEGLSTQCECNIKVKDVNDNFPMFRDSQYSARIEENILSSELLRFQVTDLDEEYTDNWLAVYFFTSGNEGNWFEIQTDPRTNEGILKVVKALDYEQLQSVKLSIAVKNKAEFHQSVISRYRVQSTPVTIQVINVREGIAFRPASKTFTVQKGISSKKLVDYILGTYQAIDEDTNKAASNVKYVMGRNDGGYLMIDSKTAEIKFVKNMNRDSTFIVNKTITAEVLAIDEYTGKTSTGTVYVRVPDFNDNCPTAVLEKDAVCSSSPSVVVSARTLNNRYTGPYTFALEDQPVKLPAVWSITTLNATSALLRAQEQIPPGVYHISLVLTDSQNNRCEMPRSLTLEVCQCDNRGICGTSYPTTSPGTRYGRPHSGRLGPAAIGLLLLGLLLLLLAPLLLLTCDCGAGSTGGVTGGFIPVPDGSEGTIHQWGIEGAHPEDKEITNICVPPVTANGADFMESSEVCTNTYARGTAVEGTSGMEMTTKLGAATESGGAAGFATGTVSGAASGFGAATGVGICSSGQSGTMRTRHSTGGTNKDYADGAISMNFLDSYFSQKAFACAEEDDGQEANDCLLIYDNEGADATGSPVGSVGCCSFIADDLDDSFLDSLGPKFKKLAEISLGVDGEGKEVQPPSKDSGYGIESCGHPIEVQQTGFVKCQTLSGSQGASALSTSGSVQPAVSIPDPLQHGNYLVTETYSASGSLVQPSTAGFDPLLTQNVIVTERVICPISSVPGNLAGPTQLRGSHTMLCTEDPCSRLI
Numbers stand for hits; - = inactive; ? = inconclusive; . = no result shown; + = active, no number. This is a sample that favours compounds with a hit; in the whole collection about 1.9% have one here.

SMILES | TbMetRS inhib | Rce1 inh | NadD inh | HCV core dimer | Pemphigus Ab inh
C/C=C\C=C\C(=O)N1CC2(CC(c3cccc(NC(=O)CC)c3)=NO2)C[C@H]1C(N)=O (some centres not stated) | - | - | - | 48 | -
CC[C@@H]1CC=C[C@H]2[C@H]1C(=O)N(Cc1ccccc1)[C@H]2c1cc(C)ccc1F | . | - | . | . | .
N#Cc1ccc(CSc2nnc(NC(=O)C3CC(=O)N(c4ccc5c(c4)OCCO5)C3)s2)cc1 (configuration not stated) | - | - | - | 64 | -
CCOc1ccc(N(C(C)C(=O)NCc2ccco2)S(C)(=O)=O)cc1 (configuration not stated) | - | - | - | - | -
COc1ccc2[nH]c3nc(SCC(=O)NNC(=O)c4ccc(OC)c(OC)c4)nnc3c2c1 | - | - | - | - | 15
Nc1nc2n(n1)C(c1ccco1)CC(c1ccc(Cl)cc1)N2 (configuration not stated) | - | - | - | - | -
CSc1ccc(Cl)c(C(=O)N2CCN(c3ncccn3)CC2)c1 | - | . | - | . | -
CCOC(=O)c1c(Nc2ccc(Cl)cc2)sc(/C=C2\C=Nc3ccccc32)c1O | - | - | 33 | - | -
O=C(O)CCC(=O)Nc1nc2nc(-c3ccccc3)cc(-c3ccccc3)n2n1 | - | + | - | - | -
COc1ccccc1-c1cc(C(F)(F)F)n2ncc(S(=O)(=O)c3ccccc3)c2n1 | - | + | - | - | .
Cc1ccc(S(=O)(=O)NCCC(=O)OCC(=O)Nc2cccc(Cl)c2)cc1 | - | . | - | . | -
Cc1cc2ccccc2n1CCNC(=O)COc1ccccc1 | - | - | - | - | 65
Cc1cccn2cc(CSc3nnc(Nc4ccc(C(C)C)cc4)s3)nc12 | - | - | - | - | -
COc1ccc(C(=O)OCC(=O)c2c[nH]c3ccccc23)c(OC)c1 | - | . | - | . | -
Cc1cccc(NS(=O)(=O)c2ccc3[nH]c(=O)[nH]c3c2)c1C | - | - | - | . | -
COc1ccc(/C=N/NC(=O)c2nn(-c3ccc(C)c(C)c3)c(=O)c3ccccc23)cc1 | - | - | - | 56 | -
O=C(c1ccc(Cl)cc1)[C@@H]1[C@@H]2C(=O)N(c3ccccc3)C(=O)[C@@H]2C2c3ccccc3C=NN21 (some centres not stated) | - | - | - | - | 78
Cc1ccc(S(=O)(=O)c2c(N)n(Cc3ccco3)c3nc4ccccc4nc23)cc1C | - | - | 47 | - | -
Cc1ccc(-c2cc(C(=O)NCc3ccco3)c3ccccc3n2)s1 | - | - | - | 47 | -
O=C(C1CCN(S(=O)(=O)c2cccc3cccnc23)CC1)N1CCCC1 | - | - | - | - | 89
CC(C)(C)S(=O)N1Cc2cc(C(=O)NCc3ccc(Oc4ccccc4)cc3)nc(-c3cccc(-c4cc5ccccc5o4)c3)c2[C@@H]1CCO (some centres not stated) | - | . | 32 | . | .
Cc1ccc(Cl)cc1N1CCN(C(=O)Cc2c(C(=O)O)[nH]c3ccc(Cl)cc23)CC1 | - | - | - | - | 23
Cn1c(O)c(N=NC(=O)c2cc(-c3cccs3)nc3ccccc23)c2ccccc21 | - | - | 45 | - | -
COc1ccc(CCN(C(=S)Nc2ccccc2)C2CC(=O)N(c3ccccc3)C2=O)cc1 (configuration not stated) | 16 | - | - | - | -
Oc1ccccc1C(Nc1nccs1)c1ccc2cccnc2c1O (configuration not stated) | - | - | 37 | - | 70
SMILES | TbMetRS inhib | Rce1 inh | NadD inh | HCV core dimer | Pemphigus Ab inh
COCCNc1ncnc2c1ncn2[C@H]1CN(Cc2ccncc2)C[C@@H](CO)O1 | - | . | - | . | .
CCCCNC(=O)c1cc2cc(OC)ccc2[nH]1 | - | - | - | - | -
O=C(c1coc(=O)c(Br)c1)N1CCC(C(O)(c2ccccc2)c2ccccc2)CC1 | - | - | - | - | -
Cc1ccc(C23CC4CC(CC(CC(=O)N5CCOCC5)(C4)C2)C3)cc1 | - | - | - | - | -
CC(=O)Nc1ccc(NC(=O)CSc2nnc(-c3cc(C)[nH]n3)n2N)cc1 | - | - | - | - | -
O=C(Nc1ccc(-c2cn3c(n2)SCC3)cc1)c1ccc2c(c1)OCO2 | - | - | - | - | 83
CCSc1nnc(NC(=O)CSc2nnc(CNC(=O)c3ccccc3F)o2)s1 | - | - | - | - | 54
Cc1ccc(NC(=S)N(CCCN2CCN(C)CC2)Cc2cccs2)cc1C | - | - | - | - | -
CC(C)(C)c1cc(-c2csc(Nc3ccccc3)[n+]2Cc2ccc(C(=O)O)cc2)cc(C(C)(C)C)c1O | - | . | 66 | - | -
CCOCCCNCc1cn(-c2ccc(F)cc2F)nc1-c1ccccc1C | - | - | - | - | -
COc1ccccc1NCCC(=O)OCC(=O)NCc1ccco1 | - | - | - | 58 | -
COc1ccc(CN(C2CCCC2)S(=O)(=O)c2ccc(-n3cnnn3)c(OC)c2)cc1OC | - | + | - | - | -
COc1ccc(-c2oc3ccccc3c2C(=O)OCc2ccccc2OC)cc1 | - | + | - | - | -
COCc1cc(C)n(CC(=O)Nc2ccc(Cl)cc2Cl)c(=O)c1C#N | - | - | - | - | -3.1
C#CCOC(=O)CCCNc1ccc([N+](=O)[O-])cc1[N+](=O)[O-] | - | - | - | 48 | .
CC(C)c1ccc(-c2nn(-c3ccccc3)cc2C2C(C#N)=C(N)OC3=C2C(=O)CC(C)(C)C3)cc1 (configuration not stated) | - | - | - | 48 | -
CCCCc1nnc(NC(=O)CN2C(=O)C3CCCCC3C2=O)s1 (configuration not stated) | - | - | - | - | -
COCc1ccc(C(=O)Nc2cccc(S(=O)(=O)N(C)c3ccccc3)c2)cc1 | - | . | - | . | 28
Cc1cccc(NCC(=O)N/N=C\c2ccccn2)c1 | - | - | - | - | -
COCC(=O)N(C)[C@H]1C[C@H]2c3[nH]c4ccccc4c3CCN2C(=O)[C@H]1[C@H](C)O | - | . | - | . | .
O=C(COC(=O)C1CC2CCCC(C1)C2=O)Nc1nc(-c2ccc(F)c(F)c2)cs1 (configuration not stated) | - | - | - | - | -
O=C(CCCN1C(=O)/C(=C/c2cccs2)SC1=S)NNC(=O)c1ccccc1O | - | - | 28 | - | -
CCCCCCSc1cc(-c2nc3cnccn3c2NCCCC)ccc1OC | - | . | - | . | .
O=c1c2ccccc2nc2sc3ccccc3n12 | - | - | - | - | -
O=c1[nH]c(=O)c2nc3c4ccccc4c4ccccc4c3nc2[nH]1 | - | - | - | - | 29
SMILES | TbMetRS inhib | Rce1 inh | NadD inh | HCV core dimer | Pemphigus Ab inh
C#CCOCCOCCOCCNc1nc(N2CCOCC2)nc(N2CCN(C(=O)[C@H](Cc3cc4ccccc4[nH]3)n3cc([C@@H](N)C(C)CC)nn3)CC2)n1 (some centres not stated) | - | - | - | - | -
COc1cc(/C=C2/CCC/C(=C\c3cc(O)c(OC)c(Cl)c3)C2=O)cc(Cl)c1O | - | - | 50 | 50 | -
Cc1ccc(NC(=O)CCCN2C(=O)NC(C)(C)C2=O)cc1 | - | . | - | . | -
Cc1cc2ccccc2n1CCNC(=O)c1ccc(S(=O)(=O)N2CCOCC2)cc1 | - | - | - | - | 83
C/C(=N\NC(=S)NC(C)C)c1ccccc1 | - | - | - | - | -
O=S1(=O)c2ccccc2N=NN1Cc1ccc(Cl)cc1 | - | - | - | 47 | .
CSc1ccc(CNC(=O)Cc2ccc(NC(=O)C3=C(C)OCCS3)cc2)cc1 | - | - | - | - | 54
O=S1(=O)CCC(N2CCOCC2)C1 (configuration not stated) | - | - | - | - | -
CCCCCCCCCCCCCCCC[N+](C)(C)CCN(Cc1ccc(OC)cc1)c1ncccn1 | - | . | 75 | - | -
